Data set [1] in a line: Cytotoxicity against human HEL cells assessed as alteration in cell morphology. The format is cell-based. The essentials: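 Confluent human embryonic lung (HEL) fibroblast cultures were exposed to a range of compound concentrations. Cells were examined microscopically for any detectable change in normal morphology. The minimum cytotoxic concentration (MCC) was the lowest concentration causing such a change.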

In the next data set the test system is Coxsackievirus B4. In words: Antiviral activity against Coxsackie virus B4 in Vero cells assessed as reduction of virus-induced cytopathogenicity. In kind it is functional. Particulars: Enterovirus B.
The next data set deals with Human respirovirus 3. As to the kind of experiment: Antiviral activity against Parainfluenza 3 virus in Vero cells assessed as reduction of virus-induced cytopathogenicity. In kind it is functional.
For data set [2], the system named is Mammalian orthoreovirus 1. As to the kind of experiment: Antiviral activity against Reovirus 1 in Vero cells assessed as reduction of virus-induced cytopathogenicity. In kind it is functional.
Data set [3] concerns Vesicular stomatitis virus. As to the kind of experiment: Antiviral activity against VSV in HeLa cells assessed as reduction of virus-induced cytopathogenicity. The format is functional.
The test system of the next data set is Sindbis virus. As to the kind of experiment: Antiviral activity against Sindbis virus in Vero cells assessed as reduction of virus-induced cytopathogenicity. The format is functional.
Data set [4] concerns Respiratory syncytial virus. In words: Antiviral activity against RSV in HeLa cells assessed as reduction of virus-induced cytopathogenicity. In kind it is functional. The settings on record: human respiratory syncytial virus.
The next data set deals with Punta Toro virus. In words: Antiviral activity against Punta Toro virus in Vero cells assessed as reduction of virus-induced cytopathogenicity. In kind it is functional.
A short description of data set [5]: Cytotoxicity against human HEL cells assessed as reduction of cell growth. The format is cell-based. The essentials: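 HEL cells were seeded at 5 × 10^3 cells/well and allowed to proliferate for 24 h. Medium with graded compound concentrations was then added, followed by 3 days at 37 °C. Cell number was counted with a Coulter counter.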
The next data set deals with Human alphaherpesvirus 2. As to the kind of experiment: Antiviral activity against HSV2 G in HEL cells assessed as reduction of virus-induced cytopathogenicity. Particulars: Human alphaherpesvirus 2, G. The format is functional.
For data set [6], the system named is Human alphaherpesvirus 3. As to the kind of experiment: Antiviral activity against thymidine kinase-positive VZV OKA in human HEL cells after 7 days. The format is functional, organism-based. Particulars: Human alphaherpesvirus 3, OKA, 168 h.
The subject of data set [7] is Human alphaherpesvirus 3. In words: Antiviral activity against thymidine kinase deficient VZV 07/1 in human HEL cells after 7 days. In kind it is functional, organism-based. Particulars: Human alphaherpesvirus 3, 07/1, HEL, 168 h.
Data set [8] concerns Human betaherpesvirus 5. As to the kind of experiment: Antiviral activity against CMV AD169 in human HEL cells after 7 days. The format is functional, organism-based. Particulars: Human betaherpesvirus 5, AD169, HEL, 168 h. The essentials: (§1)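 Confluent HEL fibroblasts were infected at 100 PFU per well. After 2 h, residual virus was removed and cells were kept in MEM with serial compound concentrations for 7 days at 37 °C. Cytopathogenicity or plaques were scored microscopically after ethanol fixation and Giemsa staining.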

Data set [9] concerns Human betaherpesvirus 5. In words: Antiviral activity against CMV Davis in human HEL cells after 7 days. The format is functional, organism-based. The settings on record: Human betaherpesvirus 5, Davis, 168 h. The essentials: as §1
The next data set has as its system Human alphaherpesvirus 1. As to the kind of experiment: Antiviral activity against HSV1 KOS in HEL cells assessed as reduction of virus-induced cytopathogenicity. In kind it is functional. The settings on record: Human alphaherpesvirus 1, KOS.

Results on 27 compounds are retold here after ChEMBL document CHEMBL1148744, “Synthesis and antiviral and cytostatic evaluations of the new C-5 substituted pyrimidine and furo[2,3-d]pyrimidine 4',5'-didehydro-L-ascorbic acid derivatives” (J Med Chem, 2007).

≈ marks a conversion by molar mass, not a printed value.

For `CCCCCC(O)c1cc2cn(C/C=C3\OC(=O)C(OCc4ccccc4)=C3OCc3ccccc3)c(=O)nc2o1` (stereo unspecified), the MCC in data set [1] was at least 100 µM.

Turning to `C#CCCCc1cc2cn(C/C=C3\OC(=O)C(OCc4ccccc4)=C3OCc3ccccc3)c(=O)nc2o1`, the MCC in [1] is over 100 µM.

`CCCCC#Cc1cn(C/C=C2\OC(=O)C(OCc3ccccc3)=C2OCc2ccccc2)c(=O)[nH]c1=O`: the MCC in [1] was at least 100 µM.

For the compound `CCCCCc1ccc(C#Cc2cn(C/C=C3\OC(=O)C(OCc4ccccc4)=C3OCc3ccccc3)c(=O)[nH]c2=O)cc1`, the MCC in [1] was at least 4 µM.

`CCCCCC(O)C#Cc1cn(C/C=C2\OC(=O)C(OCc3ccccc3)=C2OCc2ccccc2)c(=O)[nH]c1=O` (stereo unspecified): in [1], the MCC was at least 100 µM.

Turning to `O=C1O/C(=C\Cn2cc(C#Cc3ccc(Br)cc3)c(=O)[nH]c2=O)C(OCc2ccccc2)=C1OCc1ccccc1`, the MCC in data set [1] is at least 4 µM.

Take `Cc1ccc(C#Cc2cn(C/C=C3\OC(=O)C(OCc4ccccc4)=C3OCc3ccccc3)c(=O)[nH]c2=O)cc1`: the MCC in [1] was 60 µM.

As to `CCCCCc1cc2cn(C/C=C3\OC(=O)C(OCc4ccccc4)=C3OCc3ccccc3)c(=O)nc2o1`, the MCC in [1] turned out to be 100 µM.

Regarding `CCCCCc1ccc(-c2cc3cn(C/C=C4\OC(=O)C(OCc5ccccc5)=C4OCc4ccccc4)c(=O)nc3o2)cc1`, the MCC in [1] was at least 20 µM.

`CCCCCCCCC#Cc1cn(C/C=C2\OC(=O)C(OCc3ccccc3)=C2OCc2ccccc2)c(=O)[nH]c1=O`: the MCC in data set [1] stood at 100 µM.

For `C#CCCCC#Cc1cn(C/C=C2\OC(=O)C(OCc3ccccc3)=C2OCc2ccccc2)c(=O)[nH]c1=O`, the MCC in [1] is at least 20 µM.

With `CCCCc1cc2cn(C/C=C3\OC(=O)C(OCc4ccccc4)=C3OCc3ccccc3)c(=O)nc2o1`, the MCC in [1] is 20 µM.

As for `CCCCc1ccc(C#Cc2cn(C/C=C3\OC(=O)C(OCc4ccccc4)=C3OCc3ccccc3)c(=O)[nH]c2=O)cc1`, the MCC in [1] is 60 µM.

As to `CCCCCCC#Cc1cn(C/C=C2\OC(=O)C(OCc3ccccc3)=C2OCc2ccccc2)c(=O)[nH]c1=O`, the MCC in data set [1] turned out to be 20 µM.

On to `O=C1O/C(=C\Cn2cc3cc(CCc4ccccc4)oc3nc2=O)C(OCc2ccccc2)=C1OCc1ccccc1`, for which the MCC in data set [1] amounted to 100 µM.

In the case of `CCCCCCc1cc2cn(C/C=C3\OC(=O)C(OCc4ccccc4)=C3OCc3ccccc3)c(=O)nc2o1`, in [1], the MCC was 100 µM.

With `O=C1O/C(=C\Cn2cc3cc(-c4ccc(Br)cc4)oc3nc2=O)C(OCc2ccccc2)=C1OCc1ccccc1`, the MCC in data set [1] was at least 20 µM.

For `Cc1ccc(-c2cc3cn(C/C=C4\OC(=O)C(OCc5ccccc5)=C4OCc4ccccc4)c(=O)nc3o2)cc1`, in [1], the MCC was determined as 100 µM.

With `CCCCc1ccc(-c2cc3cn(C/C=C4\OC(=O)C(OCc5ccccc5)=C4OCc4ccccc4)c(=O)nc3o2)cc1`, in data set [1], the MCC was at least 20 µM.

Regarding `CCCCCCCCc1cc2cn(C/C=C3\OC(=O)C(OCc4ccccc4)=C3OCc3ccccc3)c(=O)nc2o1`, the MCC in data set [1] was found to be 100 µM.

Consider `CCCCCC#Cc1cn(C/C=C2\OC(=O)C(OCc3ccccc3)=C2OCc2ccccc2)c(=O)[nH]c1=O`, for which the MCC in data set [1] came to 20 µM.

Regarding `Nc1ncnc2c1ncn2C[C@H](O)CO` [(S)-DHPA], the MIC was over 250 µM with Coxsackievirus B4; 50 µM (≈ 10.5 µg/mL) in the data set on Human respirovirus 3; 250 µM (≈ 52.3 µg/mL) in [2]; over 250 µM in data set [3]; over 250 µM in the data set on Sindbis virus; over 250 µM in data set [4]. For the same compound, in the data set on Punta Toro virus, the MIC was over 250 µM.

`Nc1nc2c(ncn2COCCO)c(=O)[nH]1` [ACYCLOVIR]: the CC50 in data set [5] was determined as 545 µM. The MCC in data set [1] is over 1780 µM. The MIC in the data set on Human alphaherpesvirus 2 came out at 0.4 µM (≈ 0.0901 µg/mL).

Consider `O=c1[nH]c(=O)n([C@H]2C[C@H](O)[C@@H](CO)O2)cc1/C=C/Br` [BRIVUDINE], for which, in [5], the CC50 came out at 270 µM. Further, the MIC (in the data set with Coxsackievirus B4; in the data set on Human respirovirus 3; in data set [2]; in data set [3]; with Sindbis virus; in data set [4]) was over 250 µM in each case. The MIC with Punta Toro virus was over 250 µM; in the data set on Human alphaherpesvirus 2, 10 µM (≈ 3.33 µg/mL). Moreover, the MCC in data set [1] is at least 1200 µM. Moreover, the EC50 was found to be 0.014 µM with Human alphaherpesvirus 3 [6] and 168 µM in the data set on Human alphaherpesvirus 3 [7].

Regarding `Nc1ccn(C[C@@H](CO)OCP(=O)(O)O)c(=O)n1` [CIDOFOVIR], in data set [5], the half-maximal cytotoxic concentration (CC50) was determined as 133 µM. Further, the concentration giving a half-maximal response (EC50) in the data set with Human betaherpesvirus 5 [8] and in the data set on Human betaherpesvirus 5 [9] was 0.67 µM each time. In addition, the MCC in data set [1] is at least 1270 µM.

For `Nc1nc2c(ncn2COC(CO)CO)c(=O)[nH]1` [GANCICLOVIR], the half-maximal cytotoxic concentration (CC50) in data set [5] worked out at 262 µM. Besides, the MIC in the data set on Human alphaherpesvirus 1 came to 0.032 µM (≈ 0.00817 µg/mL); with Human alphaherpesvirus 2 it was 0.0064 µM (≈ 0.00163 µg/mL). Moreover, the MCC in data set [1] is at least 1580 µM. For the same compound, the half-maximal effective concentration (EC50) with Human betaherpesvirus 5 [9] amounted to 2.6 µM.

`NC(=O)c1ncn([C@@H]2O[C@H](CO)[C@@H](O)[C@H]2O)n1` [RIBAVIRIN]: the MIC in the data set on Human alphaherpesvirus 1 was 250 µM (≈ 61.1 µg/mL); in the data set with Coxsackievirus B4 it was over 250 µM; in the data set with Human respirovirus 3, 150 µM (≈ 36.6 µg/mL); in data set [2], 150 µM (≈ 36.6 µg/mL); in data set [3], over 250 µM; in the data set on Sindbis virus it was over 250 µM. Moreover, the MIC in [4] was determined as 150 µM (≈ 36.6 µg/mL); in the data set with Punta Toro virus it was 250 µM (≈ 61.1 µg/mL); in the data set on Human alphaherpesvirus 2, 250 µM (≈ 61.1 µg/mL).
